Assay results from ChEMBL document CHEMBL1150156, “Semisynthesis of new sarcophine derivatives with chemopreventive activity” (J Nat Prod, 2002).

What was measured:
[1] = Cytotoxicity against human Raji cells assessed as cell viability at 1000 molar ratio; format: cell-based; conditions: read-out: Activity
How it was run: (§1)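 Raji cells (EBV nonproducer type) serve as indicator cells in the TPA-induced EBV-EA activation assay. Sample is dosed as a mol ratio to TPA, with TPA at 32 pmol; ×1000 corresponds to 32 nmol/mL sample. Viability of the indicator cells is reported as a percentage.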

[2] = Cytotoxicity against human Raji cells assessed as cell viability at 500 molar ratio; format: cell-based; conditions: read-out: Activity; how it was run: as §1
Raji [3] = experiment: Inhibition of TPA-induced EBV-early antigen activation in human Raji cells assessed as early antigen induction at 500 molar ratio relative to TPA; format: cell-based; conditions: human gammaherpesvirus 4
How it was run: (§2)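 EBV early antigen induction is measured in Raji cells (virus nonproducer type) stimulated with TPA at 32 pmol. Sample concentration is expressed as mol ratio/TPA; ×1000 equals 32 nmol/mL. EA induction is expressed as a percentage of the positive (TPA-only) value, set as 100%.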

Raji [4] = experiment: Inhibition of TPA-induced EBV-early antigen activation in human Raji cells assessed as early antigen induction at 1000 molar ratio relative to TPA; format: cell-based; conditions: human gammaherpesvirus 4; how it was run: as §2
[5] = Cytotoxicity against human Raji cells assessed as cell viability at 10 molar ratio; format: cell-based; conditions: read-out: Activity; how it was run: as §1
[6] = Cytotoxicity against human Raji cells assessed as cell viability at 100 molar ratio; format: cell-based; conditions: read-out: Activity; how it was run: as §1
Raji [7] = experiment: Inhibition of TPA-induced EBV-early antigen activation in human Raji cells assessed as early antigen induction at 100 molar ratio relative to TPA; format: cell-based; conditions: human gammaherpesvirus 4; how it was run: as §2
Raji [8] = experiment: Inhibition of TPA-induced EBV-early antigen activation in human Raji cells assessed as early antigen induction at 10 molar ratio relative to TPA; conditions: human gammaherpesvirus 4

| Compound | viability at 1000 molar ratio [1] [%] | viability at 500 molar ratio [2] [%] | EBV early antigen induction (% of TPA control) (Raji [3]) [%] | EBV early antigen induction (% of TPA-only control) (Raji [4]) [%] | viability at 10 molar ratio [5] [%] | viability at 100 molar ratio [6] [%] | EBV early antigen induction (% of TPA-only control) (Raji [7]) [%] | EBV early antigen induction relative to TPA (Raji [8]) [%] |
| --- | --- | --- | --- | --- | --- | --- | --- | --- |
| C/C1=C\C=C(\[C@@](C)(O)CO)C[C@@H](O)/C(C)=C/CC[C@]2(C)O[C@H]2CC1 | 60 | > 80 | 54.2 | 5.7 | > 80 | > 80 | 72.9 | 92.6 |
| C/C(CO)=C1\CC/C(C)=C/CC[C@]2(C)O[C@H]2CC/C(C)=C/[C@@H]1O | 60 | > 80 | 57.3 | 9.6 | > 80 | > 80 | 75.5 | 94.1 |
| CC1=C2C[C@H](O)/C(C)=C/CC[C@]3(C)O[C@H]3CC/C(C)=C/[C@@H]2OC1=O | 60 | > 80 | 62.8 | 14.2 | > 80 | > 80 | 81.3 | 100 |
| C/C1=C\C=C(\[C@@](C)(O)CO)CC/C(C=O)=C/CC[C@]2(C)O[C@H]2CC1 | 60 | > 80 | 52.4 | 3.6 | > 80 | > 80 | 71.3 | 90.6 |
| C/C1=C\C=C(\C(C)C)[C@@H](O)C/C(C)=C/CC/C(C)=C/CC1 | 50 | > 80 | 60.4 | 11.7 | > 80 | > 80 | 79.1 | 97.3 |
| C/C1=C\C=C(\[C@@](C)(O)CO)CC(=O)/C(C)=C/CC[C@]2(C)O[C@H]2CC1 | 60 | > 80 | 56.7 | 8.3 | > 80 | > 80 | 75.1 | 94 |
| C/C1=C\C=C(\[C@@](C)(O)CO)C[C@H](O)/C(C)=C/CC[C@]2(C)O[C@H]2CC1 | 60 | > 80 | 55.8 | 5.9 | > 80 | > 80 | 74.6 | 93.8 |
| CC1=C2CC/C(C=O)=C/CC[C@]3(C)O[C@H]3CC/C(C)=C/[C@@H]2OC1=O | 60 | > 80 | 60.8 | 12.7 | > 80 | > 80 | 81.3 | 96 |
| CC1=C2CC/C(C)=C/CC[C@]3(C)O[C@H]3CC/C(C)=C/[C@@H]2OC1=O [SARCOPHINE] | 60 | > 80 | 67.5 | 19.6 | > 80 | > 80 | 84 | 100 |
